Test results reported in ChEMBL document CHEMBL5653620, “Activating the Wnt/β-Catenin Pathway for the Treatment of Melanoma--Application of LY2090314, a Novel Selective Inhibitor of Glycogen Synthase Kinase-3” (PLoS One, 2015).
The source made the active and inactive calls. No cut-off for these calls is given here.

Tests used:
[1] = target: T1, Glycogen synthase kinase-3 (Homo sapiens) (UniProt P49840+P49841); experiment: Inhibition of GSK3 in human A-375 cells assessed as increase in free beta-catenin at 20 nM for 48 hrs by immunoprecipitation analysis; assay type: cell-based
Procedure, shortened: (§1)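 Free β-catenin measured as the fraction binding the E-cadherin C-terminus. Lysate (300 μg protein) incubated with 10 μg His-Flag-E-cadherin, then captured overnight at 4°C on anti-FLAG M2 affinity gel. Resin washed 3 times in lysis buffer and eluted in reducing loading buffer. Bound β-catenin detected by immunoblot.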

[2] = target: T1, Glycogen synthase kinase-3 (Homo sapiens); experiment: Inhibition of GSK3 in human M14 cells assessed as increase in free beta-catenin at 20 nM for 48 hrs by immunoprecipitation analysis; assay type: cell-based; procedure, shortened: as §1
[3] = target: T1, Glycogen synthase kinase-3 (Homo sapiens); experiment: Inhibition of GSK3 in human MEL1102 cells assessed as increase in free beta-catenin at 20 nM for 48 hrs by immunoprecipitation analysis; assay type: cell-based; procedure, shortened: as §1
[4] = system: A-375; experiment: Antiproliferative activity against human A-375 cells harboring BRAF V600E mutation assessed as reduction in cell viability incubated for 72 hrs by CellTitre-Glo assay; assay type: functional, cell-based; details: A-375, 72 h
Procedure, shortened: (§2)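 Cells seeded at 2,000 per well and left to adhere overnight. After 24 h, medium was switched to growth medium with 2% FBS. Test agent was added at 0.5 nmol/L to 10 μmol/L for 72 h. Viability was read by CellTiter-Glo luminescence. IC50 came from nonlinear regression sigmoidal dose-response fits.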

[5] = Antiproliferative activity against human MEXF276 cells harboring BRAF V600E mutation assessed as reduction in cell viability incubated for 72 hrs by CellTitre-Glo assay; assay type: functional, cell-based; details: MEXF276, 72 h; procedure, shortened: as §2
[6] = Antiproliferative activity against human MEXF462 cells harboring BRAF V600E mutation assessed as reduction in cell viability incubated for 72 hrs by CellTitre-Glo assay; assay type: functional, cell-based; details: MEXF462, 72 h; procedure, shortened: as §2
[7] = system: SK-MEL-28; experiment: Antiproliferative activity against human SK-MEL-28 cells harboring BRAF V600E mutation assessed as reduction in cell viability incubated for 72 hrs by CellTitre-Glo assay; assay type: functional, cell-based; details: SK-MEL-28, 72 h; procedure, shortened: as §2
[8] = system: A2058; experiment: Antiproliferative activity against human A2058 cells harboring BRAF V600E/PTEN null mutation assessed as reduction in cell viability incubated for 72 hrs by CellTitre-Glo assay; assay type: functional, cell-based; details: A2058, 72 h; procedure, shortened: as §2
[9] = Antiproliferative activity against human MEXF1792 cells harboring NRAS G13D mutation assessed as reduction in cell viability incubated for 72 hrs by CellTitre-Glo assay; assay type: functional, cell-based; details: MEXF1792, 72 h; procedure, shortened: as §2
[10] = system: A-375; experiment: Induction of apoptosis in human A-375 cells assessed as increase in caspase3/7 activation at 5 to 40 nM after 72 hrs by Caspase-Glo assay; assay type: functional, cell-based; details: dose 5-40 nM
Procedure, shortened: (§3)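 Cells were plated at 2,000 per well and allowed to adhere overnight. Medium was then replaced with growth medium containing 2% FBS, and cells were exposed to agent for 72 h. Caspase 3/7 activity was measured by Caspase-Glo luminescence.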

[11] = system: M14; experiment: Induction of apoptosis in human M14 cells assessed as increase in caspase3/7 activation at 5 to 40 nM after 72 hrs by Caspase-Glo assay; assay type: functional, cell-based; details: dose 5-40 nM; procedure, shortened: as §3
[12] = system: COLO 205; experiment: Antiproliferative activity against human COLO 205 assessed as reduction in cell viability incubated for 72 hrs by CellTitre-Glo assay; assay type: functional, cell-based; details: COLO 205, 72 h; procedure, shortened: as §2
[13] = system: DU-145; experiment: Antiproliferative activity against human DU-145 assessed as reduction in cell viability incubated for 72 hrs by CellTitre-Glo assay; assay type: functional, cell-based; details: DU-145, 72 h; procedure, shortened: as §2
[14] = system: NCI-H460; experiment: Antiproliferative activity against human H460 assessed as reduction in cell viability incubated for 72 hrs by CellTitre-Glo assay; assay type: functional, cell-based; details: NCI-H460, 72 h; procedure, shortened: as §2
[15] = system: SK-MES-1; experiment: Antiproliferative activity against human SK-MES-1 assessed as reduction in cell viability incubated for 72 hrs by CellTitre-Glo assay; assay type: functional, cell-based; details: SK-MES-1, 72 h; procedure, shortened: as §2
[16] = system: A-375; experiment: Antiproliferative activity against human A-375 cells transfected with beta-catenin shRNA assessed as reduction in cell viability incubated for 72 hrs by CellTitre-Glo assay; assay type: functional, cell-based
Procedure, shortened: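 A375 or M14 cells were transduced with lentiviral shRNA particles (target or control) at MOI 2 with polybrene 8 μg/ml. Puromycin selection at 2 μg/ml began 48 h later, and knockdown was checked by immunoblot. Cells were seeded at 2,000 per well in 2% FBS medium, exposed to agents for 72 h, and read by CellTiter-Glo.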

[17] = system: A-375; experiment: Antiproliferative activity against human A-375 cells transfected with GSK3alpha shRNA assessed as reduction in cell viability at 4.5 nM incubated for 72 hrs by CellTitre-Glo assay; assay type: functional, cell-based
[18] = system: M14; experiment: Antiproliferative activity against human vemurafenib-resistant M14 cells harboring BRAF V600E mutation assessed as reduction in cell viability incubated for 72 hrs by CellTitre-Glo assay; assay type: functional, cell-based; details: M14, 72 h
Procedure, shortened: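 Resistant A375 or M14 lines were derived by growth in vemurafenib over 3 months. Cells were seeded at 2,000 per well and allowed to adhere overnight, then moved to 2% FBS growth medium. Agents were added at 0.5 nmol/L–10 μmol/L for 72 h. Viability was read by CellTiter-Glo, and IC50 was taken from sigmoidal nonlinear regression.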

[19] = system: vemurafenib-resistant A-375; experiment: Effect on RAS signaling in human vemurafenib-resistant A-375 cells assessed as effect on phosphorylation of MEK at 20 nM measured up to 8 hrs by western blot analysis; assay type: cell-based
Procedure, shortened: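 Parental and vemurafenib-resistant A375 cells were treated for up to 8 h. Lysis was on ice in 1% Triton X100, 25 mM Tris pH 7.5, 150 mM NaCl, EDTA/EGTA and protease/phosphatase inhibitors. Proteins were run on 4–20% SDS-PAGE and blotted to nitrocellulose. pMEK antibody was used at 1:1000 overnight at 4°C, with HRP secondary and chemiluminescence detection.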

[20] = target: T1, Glycogen synthase kinase-3 (Homo sapiens); experiment: Inhibition of GSK3 in human vemurafenib-resistant A-375 cells assessed as increase in phosphorylation of JNK at 20 nM measured up to 8 hrs by western blot analysis; assay type: cell-based
Procedure, shortened: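 Vemurafenib-resistant A375 cells were selected by 3 months' growth in vemurafenib, then treated for up to 8 h. Lysed in Triton X100/Tris pH 7.5/NaCl/EDTA/EGTA buffer with protease/phosphatase inhibitors, freeze-thawed and sonicated. Equal protein run on 4–20% SDS-PAGE and blotted to nitrocellulose. Antibodies at 1:1000 in 1% BSA overnight at 4°C, HRP anti-rabbit secondary, chemiluminescence.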

[21] = system: A-375; experiment: Antitumor activity against human A-375 cells xenografted in CD1 nu/nu mouse assessed decrease in tumor volume at 25 mg/kg, iv q3d; assay type: functional, organism-based
Procedure, shortened: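 Female 6–8 week athymic nude mice received 5 million A375 cells s.c. in the flank with matrigel (1:1). At tumors of ~100 mm2, mice were randomized to agent 25 mg/kg i.v. Q3D or vehicle (20% Captisol/0.01N HCl). Caliper tumor volume ((a2 x b)/2) and body weight were recorded twice weekly. Repeated-measures ANOVA was fit by mixed model.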

T1 sequence (P49840 whole entry, looked up): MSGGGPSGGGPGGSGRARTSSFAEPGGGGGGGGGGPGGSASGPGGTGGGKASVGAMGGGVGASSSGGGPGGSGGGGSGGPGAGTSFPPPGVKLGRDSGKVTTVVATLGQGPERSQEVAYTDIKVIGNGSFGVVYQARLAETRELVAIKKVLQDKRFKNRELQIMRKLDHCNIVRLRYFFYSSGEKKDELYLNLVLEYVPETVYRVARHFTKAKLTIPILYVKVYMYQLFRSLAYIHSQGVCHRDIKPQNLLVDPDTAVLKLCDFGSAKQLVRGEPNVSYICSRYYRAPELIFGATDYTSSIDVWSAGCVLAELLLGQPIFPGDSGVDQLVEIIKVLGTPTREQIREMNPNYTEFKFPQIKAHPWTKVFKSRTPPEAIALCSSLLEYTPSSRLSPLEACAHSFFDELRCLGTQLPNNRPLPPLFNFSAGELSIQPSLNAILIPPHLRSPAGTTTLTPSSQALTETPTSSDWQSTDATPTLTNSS
T1 sequence (P49841 whole entry, looked up): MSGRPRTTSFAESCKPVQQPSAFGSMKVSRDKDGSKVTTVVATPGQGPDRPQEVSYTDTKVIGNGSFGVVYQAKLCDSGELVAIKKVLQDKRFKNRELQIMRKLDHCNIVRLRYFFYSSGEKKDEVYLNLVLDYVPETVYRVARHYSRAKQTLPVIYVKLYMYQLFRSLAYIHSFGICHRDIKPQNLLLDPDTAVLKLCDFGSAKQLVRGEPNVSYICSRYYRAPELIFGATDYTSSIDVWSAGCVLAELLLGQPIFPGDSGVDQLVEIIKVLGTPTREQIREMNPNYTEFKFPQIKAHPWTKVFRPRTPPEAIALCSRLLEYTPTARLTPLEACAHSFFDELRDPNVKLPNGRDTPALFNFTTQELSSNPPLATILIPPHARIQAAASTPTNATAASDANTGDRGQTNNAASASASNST

inhibition [1]: Active
inhibition [2]: Active
inhibition [3]: Active
IC50 [4]: 10 nM
IC50 [7]: > 10000 nM
IC50 [12]: 11300 nM
IC50 [13]: 5520 nM
IC50 [14]: 13200 nM
IC50 [15]: > 20000 nM
inhibition [20]: Active
SMILES: O=C1NC(=O)C(c2cnc3ccccn23)=C1c1cn2c3c(cc(F)cc13)CN(C(=O)N1CCCCC1)CC2 [LY-2090314]
IC50 [5]: 14 nM
IC50 [6]: 12 nM
IC50 [8]: 8 nM
IC50 [9]: 46 nM
Activity [10]: Active
Activity [11]: Active
Activity [16]: Active
Activity [17]: inactive
IC50 [18]: 7 nM
Activity [19]: inactive
Activity [21]: Active
